# Test results reported in PubChem BioAssay AID623869 (Vanderbilt High Throughput Screening Facility, 2012).
# The campaign covered roughly 2,100 compounds. About 75 (4%) were called active. The sample holds actives, similar compounds and a random draw of the others, so the mix is not that of the screen.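 The calls were made as follows: active = calcium fluorescence trace judged by eye to show a response, as agonist, enhancer of the glutamate response, or inhibitor; inactive = trace judged by eye to show no response.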
# Target: Metabotropic glutamate receptor 8 (Rattus norvegicus) (UniProt P70579)
# Experiment: rat mGlu8 modulation via Gqi9 calcium signal, confirmation, counter-screen for GIRK activator project, cell-based, HEK293 rmGlu8, Gqi9 chimera, Fluo-4 calcium (AID 623869)
# Details: HEK293 rmGlu8/Gqi9 calcium flux, Fluo-4 fluorescence; glutamate at EC20 added after compound
# Summary of the method: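 system = HEK-293 cells stably expressing rat mGlu8, plus transient chimeric Gqi9 | measured by = Fluo-4 calcium fluorescence, 1 Hz | timing = compound pre-exposure 4 min, post-glutamate read 2 min | measure = F/F0 fluorescence traces judged visually for each well | medium = HEPES-buffered HBSS at pH 7.4 | doses = single compound addition from 20 µM solution, 0.2% DMSO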
# Sequence of Metabotropic glutamate receptor 8 (Rattus norvegicus) (P70579 whole entry, looked up): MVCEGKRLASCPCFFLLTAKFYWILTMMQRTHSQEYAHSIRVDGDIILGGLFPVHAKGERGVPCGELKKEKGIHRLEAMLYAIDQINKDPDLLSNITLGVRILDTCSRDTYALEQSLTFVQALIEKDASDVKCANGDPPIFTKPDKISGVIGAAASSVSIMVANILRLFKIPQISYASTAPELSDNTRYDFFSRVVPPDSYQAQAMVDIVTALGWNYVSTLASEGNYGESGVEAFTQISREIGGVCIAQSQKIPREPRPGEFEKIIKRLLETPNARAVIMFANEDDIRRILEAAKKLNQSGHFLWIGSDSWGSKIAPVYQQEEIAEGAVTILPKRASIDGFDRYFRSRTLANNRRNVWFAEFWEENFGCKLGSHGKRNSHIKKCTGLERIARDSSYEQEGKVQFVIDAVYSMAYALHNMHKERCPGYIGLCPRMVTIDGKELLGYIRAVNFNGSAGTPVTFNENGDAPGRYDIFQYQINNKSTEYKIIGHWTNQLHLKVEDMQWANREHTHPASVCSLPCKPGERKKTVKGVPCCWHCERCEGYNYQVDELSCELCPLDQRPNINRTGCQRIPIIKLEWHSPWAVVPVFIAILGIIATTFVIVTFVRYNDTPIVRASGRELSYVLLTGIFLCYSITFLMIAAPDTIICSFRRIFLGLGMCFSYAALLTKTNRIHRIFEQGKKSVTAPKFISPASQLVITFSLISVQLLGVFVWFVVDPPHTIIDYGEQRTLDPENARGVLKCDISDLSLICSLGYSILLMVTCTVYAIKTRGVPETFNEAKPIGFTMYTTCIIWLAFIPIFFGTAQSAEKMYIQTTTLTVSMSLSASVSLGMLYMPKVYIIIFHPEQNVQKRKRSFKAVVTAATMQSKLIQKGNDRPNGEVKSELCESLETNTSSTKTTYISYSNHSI
row,SMILES,outcome
1,O=C(NC(=S)N1CCCc2ccccc21)c1ccc(Br)cc1,inactive; 0
2,O=C(NC(=S)Nc1nc2c(s1)CCCC2)c1ccccc1,inactive; 0
3,FC(F)(F)c1cnc(NNC(=S)Nc2ccc(Cl)cc2)c(Cl)c1,inactive; 4
4,COc1ccc(-c2nnc(CSc3nc4ccccc4c(=O)n3C)o2)cc1OC,active; 2
5,Cc1ccc(C(=O)Nc2nc(-c3ccccc3)c(-c3ccccc3)o2)cc1,inactive; 0
6,O=C(c1cc2nc(-c3ccccc3)cc(-c3ccccc3)n2n1)N1CCN(C(=O)c2ccco2)CC1,inactive; 0
7,O=C(NC(=S)NNC(=O)c1cccs1)c1ccc(Br)o1,active; 1
8,COC(=O)c1sc(NC(=S)NC(=O)c2ccccc2Cl)nc1C,inactive; 0
9,CCOC(=O)Cc1csc(NC(=S)NC(=O)c2ccccc2C)n1,inactive; 0
10,Cc1sc2nc(C(C)C)nc(SCC(=O)N3c4ccccc4CC3C)c2c1C (stereo not given),inactive; 0
11,Cc1cccc(C(=O)NC(=S)NNC(=O)c2cccs2)c1,active; 1
12,FC(F)(F)c1cccc(NC(=S)NCc2ccccc2)c1,inactive; 4
13,Cc1cccc(N2C(=O)CS/C2=N\NC(=O)c2ccc(Cl)cc2)c1C,active; 2
14,Cc1ccc(OCC(=O)NNC(=O)C(C)Sc2ncnc3sc(C)c(C)c23)cc1 (stereo not given),inactive; 0
15,C=CCCCCCCCCc1nc(=S)[nH][nH]1,inactive; 0
16,CC(=O)c1cccc(NC(=S)NC(=O)c2cccc(C)c2)c1,inactive; 0
17,O=c1c2ccc(Cl)cc2nc(-c2cccc(C(F)(F)F)c2)n1O,inactive; 3
18,COC(=O)c1ccc(NS(=O)(=O)c2ccc(SC)cc2)cc1,inactive; 0
19,Cc1ccc(-n2ncc3c(SCc4ccccc4)ncnc32)cc1,inactive; 0
20,COC(=O)c1ccccc1NC(=S)NC(=O)COc1ccccc1,inactive; 0
21,Cc1ccccc1C(=O)Nc1nc(=S)ss1,active; 1
22,Cc1ccc(C)c(C(=O)c2c(C)nc3sccn23)c1,active; -1
23,CCOc1ccc(-c2nc(-c3ccc(OC)c(OC)c3)no2)cc1OCC,inactive; 0
24,CC(Oc1ccc2ccccc2c1)C(=O)NNC(=S)NC(=O)c1ccco1 (stereo not given),inactive; 4

row,SMILES,outcome
1,CCOC(=O)Cc1csc(NC(=S)NC(=O)c2ccccc2Br)n1,inactive; 0
2,O=C1NC(=S)S/C1=C\c1ccc(SCc2ccccc2)o1,inactive; 0
3,Cc1ccccc1C(=O)NC(=S)Nc1ccc(Oc2ccc(Cl)cc2)cc1,inactive; 4
4,CCCCNC(=S)NC(=O)c1ccc([N+](=O)[O-])cc1,inactive; 0
5,CCOc1ccc2nc(/N=C/c3c(C)[nH]n(-c4ccccc4)c3=O)sc2c1,inactive; 0
6,CCCCOC(=S)NC(=O)c1sc2ccccc2c1Cl,inactive; 0
7,CCCOC(=S)NC(=O)c1sc2ccccc2c1Cl,inactive; 0
8,COc1ccc(N2CCN(c3nc4c(c(=O)n(C)c(=O)n4C)n3Cc3ccccc3)CC2)cc1,inactive; 0
9,COCCNC(=O)CCCCCn1c(=S)[nH]c2ccccc2c1=O,inactive; 0
10,O=C(NNC(=O)c1cccs1)Nc1cccc(Cl)c1,inactive; 0
11,CC(C)C(=O)Nc1ccccc1N1CCN(C(=O)c2ccccc2)CC1,inactive; 0
12,CCOc1ccc(-c2nnc(NC(=O)c3ccc(OCC(C)C)c(OC)c3)o2)cc1,inactive; 0
13,Cc1ccc(C(=O)NNC(=S)NC(=O)COc2ccccc2)cc1,active; 1
14,Cc1ccc(OCC(=O)NNC(=O)C(=O)NC(C)(C)C)cc1,inactive; 0
15,CCN(c1ccccc1)S(=O)(=O)c1ccc(NC(=S)NC(=O)c2ccc(Br)o2)cc1,inactive; 0
16,Cc1cc(NC(=O)CSc2nc3ccccc3c(=O)n2Cc2ccccc2)no1,inactive; 0
17,COC(=O)c1c(NS(=O)(=O)c2cccs2)sc2c1CCCC2,inactive; 0
18,O=C(N/N=C\c1ccc(Cl)s1)c1cccs1,inactive; 0
19,CN(C)CCCNC(=O)c1ccc(-c2nc(-c3ccc(Cl)cc3)cs2)cc1,inactive; 0
20,CCCOc1ccc(C(=O)NNC(=S)NC(=O)CC)cc1,inactive; 0
21,CC(c1ccc(Cl)cc1)n1c(-c2ccc3ccccc3n2)n[nH]c1=S (stereo not given),inactive; 0
22,O=C(Nc1nnc(-c2ccccc2Cl)o1)c1ccc(S(=O)(=O)N2CCCCCC2)cc1,inactive; 3
23,C=CCNC(=S)Nc1nc2c(cc1C(=O)OCC)CCCC2,active; 2
24,Cc1ccccc1NC(=S)NC(=O)c1cncc(Br)c1,inactive; 0

row,SMILES,outcome
1,O=C(NN=C(Cc1ccccc1)Cc1ccccc1)c1ccc(F)cc1,inactive; 0
2,Cc1ccc(N=C2CCCN2Cc2ccccc2)c(C#N)c1,inactive; 0
3,Cc1cccc(C(=O)NC(=S)NNC(=O)c2ccccc2Cl)c1,active; 1
4,COC(=O)CSc1nc2ncccc2[nH]1,inactive; 0
5,C/C(=N/NC(=O)c1cc(Cl)ccc1O)C12CC3CC(CC(C3)C1)C2,active; 1
6,CCC(=O)N1CCN(c2ccccc2NC(=O)COc2cccc(C)c2)CC1,inactive; 0
7,O=C(NC(=S)N1CCCc2ccccc21)c1ccc([N+](=O)[O-])cc1,inactive; 0
8,CC(C)CNC(=S)NC(=O)c1ccc([N+](=O)[O-])cc1,inactive; 0
9,CCOc1ccc2nc(/N=C/c3c(C)[nH]n(-c4ccc(C)cc4)c3=O)sc2c1,inactive; 0
10,CSc1nc(N2CCOCC2)c2c(c1C#N)CC(C)(C)OC2,inactive; 0
11,COC(=O)c1ccc(-n2c(C)cc(C(=O)CSc3ccc(NC(C)=O)cc3)c2C)cc1,active; 2
12,COC(=O)C1=NN(C(=O)c2ccc(Cl)cc2)C(O)(c2ccccc2)C1 (stereo not given),inactive; 4
13,COc1cc(/C=C2\S/C(=N/S(=O)(=O)c3ccc(C)cc3)NC2=O)c([N+](=O)[O-])cc1OC,active; 2
14,Cc1ccccc1NC(=S)NC(=O)CCc1ccccc1,inactive; 0
15,O=C(NN=c1c(=O)c2ccccc2c1=O)c1ccccc1,inactive; 0
16,Cc1cccc(C(=O)NC(=S)NNC(=O)c2ccc(Cl)cc2)c1,active; 1
17,COC(=O)c1cc(CSc2nc3ccc(C)cc3[nH]2)oc1C,inactive; 0
18,Cc1cccc(NC(=S)NC(=O)c2ccco2)n1,inactive; 0
19,O=S(=O)(Nc1ccccc1N1CCCCC1)c1ccc(Cl)s1,inactive; 0
20,O=C(CC(O)(C(F)(F)F)C(F)(F)F)Nc1ccc(Cl)c(Cl)c1,active; 1
21,Cc1cc(C)c2nc(NC(=O)c3cc(C)on3)sc2c1,inactive; 0
22,CCc1cc2cccc(C)c2nc1SCC(=O)c1ccc(NC(C)=O)cc1,inactive; 0
